The source made the active and inactive calls. The calls are words filed in the database; no cut-off is given here.
Legend:
[1] = test system: Quadruplex DNA; experiment: Induction of conformational changes in human Bcl2 G-quadruplex DNA assessed as inversion from potassium ion stabilized hybrid type mixed parallel/antiparallel G-quadruplex to stable telomere parallel-stranded G-quadruplex after 5 mins in presence of KCl by CD spectroscopic method; type: nucleic-acid assay
Outline: (§1)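 CD spectra of 5 µM G4 DNA in 10 mM Tris-HCl pH 7.4, 100 mM KCl, 0.1 mM EDTA, with or without ligand. Mixtures were heated 95 °C for 5 min and slowly cooled to room temperature. Recorded 200–400 nm at 25 °C, 100 nm/min, 2 s response, 1 cm cell; average of three scans.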

[2] = molecular target: Quadruplex DNA; experiment: Displacement of thiazole orange from human telomeric G-quadruplex DNA after 5 mins in presence of KCl by fluorescence assay; type: nucleic-acid assay
Outline: (§2)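 Thiazole orange displacement from a G4 DNA–TO complex (1 µM TO + 0.5 µM G4 DNA) in 10 mM Tris-HCl pH 7.4, 100 mM KCl, 0.1 mM EDTA. Ligand was added in increasing steps, with 5 min incubation each. Fluorescence read at ex 501/em 531 nm; % displacement = 100 − (Ft/F0 × 100). DC50 is the ligand concentration giving 50% displacement, read from plots; average of two independent experiments.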

[3] = test system: Quadruplex DNA; experiment: Binding affinity to human VEGF G-quadruplex DNA at 0.6 uM after 5 mins in presence of KCl by fluorescence spectroscopic method; type: nucleic-acid assay
Outline: (§3)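 Fluorescence titration at 25 °C with 0.6 µM ligand in 10 mM Tris-HCl pH 7.4, 100 mM KCl, 0.1 mM EDTA. Preformed G4 DNA was added stepwise, with 5 min incubation before each spectrum. Excitation 330 nm; emission 350–550 nm, slit 5 nm.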

[4] = test system: Quadruplex DNA; experiment: Induction of conformational changes in human telomeric G-quadruplex DNA assessed as inversion from potassium ion stabilized hybrid type mixed parallel/antiparallel G-quadruplex to stable telomere parallel-stranded G-quadruplex after 5 mins in presence of KCl by CD spectroscopic method; type: nucleic-acid assay; outline: as §1
[5] = test system: Quadruplex DNA; experiment: Binding affinity to human VEGF G-quadruplex DNA assessed as stabilization of parallel stranded topology after 5 mins in presence of KCl by CD spectroscopic method; type: nucleic-acid assay; outline: as §1
[6] = test system: Quadruplex DNA; experiment: Binding affinity to human c-Kit2 G-quadruplex DNA assessed as stabilization of parallel stranded topology after 5 mins in presence of KCl by CD spectroscopic method; type: nucleic-acid assay; outline: as §1
[7] = test system: Quadruplex DNA; experiment: Binding affinity to human VEGF G-quadruplex DNA assessed as change in melting temperature in presence of KCl by CD spectroscopic method; type: nucleic-acid assay
Outline: (§4)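 CD melting of 5 µM G4 DNA in 10 mM Tris-HCl pH 7.4, 25 mM KCl, 0.1 mM EDTA. Ligand was present during folding (heating, slow cooling). Spectra 200–400 nm over 20–96 °C in 2 °C steps, buffer blank subtracted. Tm was taken from normalized ellipticity at the positive maximum (262 nm for promoter G4s). ΔTm = ligand-bound minus DNA alone; average of two independent experiments.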

[8] = test system: Quadruplex DNA; experiment: Binding affinity to human c-Myc G-quadruplex DNA at 0.6 uM after 5 mins in presence of KCl by fluorescence spectroscopic method; type: nucleic-acid assay; outline: as §3
[9] = test system: Quadruplex DNA; experiment: Binding affinity to human c-Kit2 G-quadruplex DNA assessed as change in melting temperature in presence of KCl by CD spectroscopic method; type: nucleic-acid assay; outline: as §4
[10] = test system: Quadruplex DNA; experiment: Binding affinity to human telomeric G-quadruplex DNA assessed as change in melting temperature in presence of KCl by CD spectroscopic method; type: nucleic-acid assay; outline: as §4
[11] = test system: Quadruplex DNA; experiment: Binding affinity to human c-Kit1 G-quadruplex DNA assessed as change in melting temperature in presence of KCl by CD spectroscopic method; type: nucleic-acid assay; outline: as §4
[12] = test system: Quadruplex DNA; experiment: Binding affinity to human c-Kit1 G-quadruplex DNA at 0.6 uM after 5 mins in presence of KCl by fluorescence spectroscopic method; type: nucleic-acid assay; outline: as §3
[13] = test system: Quadruplex DNA; experiment: Binding affinity to human Bcl2 G-quadruplex DNA at 0.6 uM after 5 mins in presence of KCl by fluorescence spectroscopic method; type: nucleic-acid assay; outline: as §3
[14] = molecular target: Quadruplex DNA; experiment: Displacement of thiazole orange from human Bcl2 G-quadruplex DNA after 5 mins in presence of KCl by fluorescence assay; type: nucleic-acid assay; outline: as §2
[15] = test system: Quadruplex DNA; experiment: Binding affinity to human c-Kit1 G-quadruplex DNA assessed as stabilization of parallel stranded topology after 5 mins in presence of KCl by CD spectroscopic method; type: nucleic-acid assay; outline: as §1
[16] = test system: Calf thymus DNA; experiment: Displacement of thiazole orange from calf thymus duplex DNA after 5 mins in presence of KCl by fluorescence assay; type: nucleic-acid assay, Bos taurus
[17] = test system: Quadruplex DNA; experiment: Binding affinity to human c-Myc G-quadruplex DNA assessed as stabilization of parallel stranded topology after 5 mins in presence of KCl by CD spectroscopic method; type: nucleic-acid assay; outline: as §1
[18] = molecular target: Quadruplex DNA; experiment: Displacement of thiazole orange from human c-Kit2 G-quadruplex DNA after 5 mins in presence of KCl by fluorescence assay; type: nucleic-acid assay; outline: as §2
[19] = test system: Quadruplex DNA; experiment: Binding affinity to human telomeric G-quadruplex DNA at 0.6 uM after 5 mins in presence of KCl by fluorescence spectroscopic method; type: nucleic-acid assay; outline: as §3
[20] = test system: Quadruplex DNA; experiment: Binding affinity to human c-Kit2 G-quadruplex DNA at 0.6 uM after 5 mins in presence of KCl by fluorescence spectroscopic method; type: nucleic-acid assay; outline: as §3
[21] = test system: Quadruplex DNA; experiment: Binding affinity to human Bcl2 G-quadruplex DNA assessed as change in melting temperature in presence of KCl by CD spectroscopic method; type: nucleic-acid assay; outline: as §4
[22] = molecular target: Quadruplex DNA; experiment: Displacement of thiazole orange from human VEGF G-quadruplex DNA after 5 mins in presence of KCl by fluorescence assay; type: nucleic-acid assay; outline: as §2
[23] = test system: Quadruplex DNA; experiment: Binding affinity to human c-Myc G-quadruplex DNA assessed as change in melting temperature in presence of KCl by CD spectroscopic method; type: nucleic-acid assay; outline: as §4
[24] = molecular target: Quadruplex DNA; experiment: Displacement of thiazole orange from human c-Kit1 G-quadruplex DNA after 5 mins in presence of KCl by fluorescence assay; type: nucleic-acid assay; outline: as §2
[25] = molecular target: Quadruplex DNA; experiment: Displacement of thiazole orange from human c-Myc G-quadruplex DNA after 5 mins in presence of KCl by fluorescence assay; type: nucleic-acid assay; outline: as §2
[26] = test system: Quadruplex DNA; experiment: Binding affinity to human 77-mer c-Myc G-quadruplex DNA assessed as inhibition of Taq DNA polymerase-mediated DNA synthesis by measuring generation of premature chain termination products using 32P-labeled primer after 30 mins by polymerase stop assay; type: nucleic-acid assay
Outline: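 Template of 10 nM single-stranded 77-mer c-MYC with the G-quadruplex-forming sequence, annealed to 32P-labeled plus cold primer (15 nM) in Tris-HCl pH 7.4 with 5 mM KCl. Annealing was 95 °C for 5 min then slow cooling, with ligand added before annealing. Extension with Taq polymerase (5 mM MgCl2, 0.5 mM DTT, 0.2 mM dNTPs) ran 30 min at 48 or 40 °C. Products were resolved on 15% urea denaturing PAGE and read by phosphorimaging.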

Row | SMILES | Activity [1] | DC50 [2] | Activity [3] | Activity [4] | Activity [5] | Activity [6] | ΔTm [7] | Activity [8] | ΔTm [9] | ΔTm [10] | ΔTm [11] | Activity [12] | DC50 [14] | DC50 [16] | DC50 [18] | ΔTm [21] | DC50 [22] | ΔTm [23] | DC50 [24] | DC50 [25] | also measured
1 | CN1CCN(CCCCn2c3ccc(-c4nc5cc(N6CCOCC6)ccc5[nH]4)cc3c3cc(-c4nc5cc(N6CCOCC6)ccc5[nH]4)ccc32)CC1 | inactive | 1300 nM | Active | inactive | Active | Active | 14.2 °C | Active | 16.6 °C | 16.9 °C | 12.2 °C | Active | 1290 nM | 5520 nM | 740 nM | 5.54 °C | 630 nM | 8.65 °C | 980 nM | 850 nM | Activity [13]: Active; Activity [15]: Active; Activity [17]: Active; Activity [19]: Active; Activity [20]: Active
2 | C[N+]1(CCCCN2CCOCC2)CCN(CCCCn2c3ccc(-c4nc5ccc(N6CCOCC6)cc5[nH]4)cc3c3cc(-c4nc5ccc(N6CCOCC6)cc5[nH]4)ccc32)CC1 | inactive | > 3000 nM | Active | inactive | Active | Active | 4.35 °C | Active | 7.53 °C | 7.14 °C | 3.58 °C | Active | > 3000 nM | > 10000 nM | > 3000 nM | 3.26 °C | > 3000 nM | 4.95 °C | > 3000 nM | > 3000 nM | Activity [13]: Active; Activity [15]: Active; Activity [17]: Active; Activity [19]: Active; Activity [20]: Active
3 | CCn1c2ccc(-c3nc4ccc(N5CCN(CCO)CC5)cc4[nH]3)cc2c2cc(-c3nc4ccc(N5CCN(CCO)CC5)cc4[nH]3)ccc21 | Active | 2790 nM | Active | Active | Active | Active | 12.8 °C | Active | 17 °C | 9.74 °C | 13.2 °C | Active | 2860 nM | 5280 nM | 1340 nM | 6.53 °C | 1420 nM | 8.63 °C | 1620 nM | 1630 nM | Activity [13]: Active; Activity [15]: Active; Activity [26]: Dose-dependent effect; Activity [17]: Active; Activity [19]: Active; Activity [20]: Active
4 | C[n+]1ccc(-c2c3nc(c(-c4cc[n+](C)cc4)c4ccc([nH]4)c(-c4cc[n+](C)cc4)c4ccc([nH]4)c(-c4cc[n+](C)cc4)c4nc2C=C4)C=C3)cc1 |  |  |  |  |  |  | 12.3 °C |  | 15.5 °C | 15.6 °C | 15.1 °C |  |  |  |  | 14.3 °C |  | 11 °C |  |  | 
5 | CN1CCN(CCCCn2c3ccc(-c4nc5cc(N6CCN(CCO)CC6)ccc5[nH]4)cc3c3cc(-c4nc5cc(N6CCN(CCO)CC6)ccc5[nH]4)ccc32)CC1 | Active | 1150 nM | Active | Active | Active | Active | 14.2 °C | Active | 22 °C | 21.2 °C | 25.9 °C | Active | 1440 nM | 6490 nM | 660 nM | 9.5 °C | 750 nM | 8.86 °C | 880 nM | 980 nM | Activity [13]: Active; Activity [15]: Active; Activity [17]: Active; Activity [19]: Active; Activity [20]: Active
6 | C[n+]1ccc(-c2c3nc(c(-c4cc[n+](C)cc4)c4ccc([nH]4)c(-c4cc[n+](C)cc4)c4nc(c(-c5cc[n+](C)cc5)c5ccc2[nH]5)C=C4)C=C3)cc1 |  | 470 nM |  |  |  |  |  |  |  |  |  |  | 430 nM | 870 nM | 350 nM |  | 310 nM |  | 320 nM | 380 nM | 

— ChEMBL document CHEMBL4196021, “Targeting G-quadruplex DNA structures in the telomere and oncogene promoter regions by benzimidazole‒carbazole ligands” (Eur J Med Chem, 2018)
